ChEMBL document CHEMBL3112463, “Synthesis and biological activity of polyalthenol and pentacyclindole analogues” (2014)
Converted amounts (≈) assume the structure as drawn.

Assays:
Type in all cases: functional
WiDr = test: Antiproliferative activity against human WiDr cells assessed as growth inhibition after 48 hrs by SRB assay
Summary of the method: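 WiDr cells seeded at 20,000 cells/well after trypsinization into antibiotic-containing medium (trypan blue viability >97%). Culture at 37 °C, 5% CO₂ with foetal calf serum and 2 mM L-glutamine. Exposure to triplicate compound dilutions from DMSO stocks (0.25% v/v DMSO control) started day 1, lasting 48 h. Fixed with ice-cold 50% TCA, 60 min at 4 °C, then SRB, OD 492 nm background-subtracted.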

T47D = test: Antiproliferative activity against human T47D cells assessed as growth inhibition after 48 hrs by SRB assay
Summary of the method: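 T-47D cells grown at 37 °C, 5% CO₂ in serum- and 2 mM L-glutamine-containing medium. Trypsinized, viability >97% by trypan blue, seeded at 15,000 cells/well. Compounds added day 1 in triplicate dilutions (DMSO vehicle 0.25% v/v as control) for 48 h. Cold 50% TCA fixation 60 min at 4 °C, SRB read at 492 nm with blank correction.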

HeLa = test: Antiproliferative activity against human HeLa cells assessed as growth inhibition after 48 hrs by SRB assay
Summary of the method: (§1)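 Cells maintained at 37 °C, 5% CO₂ in medium with foetal calf serum and 2 mM L-glutamine. Trypsinized into antibiotic medium, >97% viable by trypan blue, plated at 10,000 cells/well. Triplicate dilutions from DMSO stocks (0.25% v/v DMSO control) added on day 1 for 48 h. TCA fixation (50%, 4 °C, 60 min), SRB stain, OD 492 nm corrected for medium-only blank.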

SW1573 = test: Antiproliferative activity against human SW1573 cells assessed as growth inhibition after 48 hrs by SRB assay; details: SW1573, 48 h; summary of the method: as §1
[1] = Antiproliferative activity against human HBL100 cells assessed as growth inhibition after 48 hrs by SRB assay; details: HBL-100, 48 h; summary of the method: as §1
A549 = test: Antiproliferative activity against human A549 cells assessed as growth inhibition after 48 hrs by SRB assay; details: A549, 48 h
Summary of the method: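 Cells kept in medium with foetal calf serum and 2 mM L-glutamine at 37 °C, 5% CO₂. Trypsinized, resuspended in penicillin/streptomycin medium, >97% trypan blue viability, seeded at 10,000 cells/well. Compounds from DMSO stocks (0.25% v/v DMSO control), triplicate dilutions, added day 1 for 48 h. Fixed with cold 50% TCA for 60 min at 4 °C, then SRB staining, OD 492 nm, background corrected.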

Staphylococcus aureus = test: Antimicrobial activity against Staphylococcus aureus ATCC 29213 after 24 hrs by broth microdilution method; details: ATCC 29213, 24 h
Summary of the method: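 Bacteria grown on nutrient agar at 35–37 °C for 24 h, then suspended in normal saline to approx. […] by matching to 0.5 McFarland standard. Broth microdilution in Mueller Hinton broth with growth and sterility controls, compounds first dissolved in DMSO.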

Row | GI50 (T47D) | GI50 (HeLa) | GI50 (SW1573) | GI50 (A549) | MIC (Staphylococcus aureus) | SMILES | GI50 (WiDr) | GI50 [1]
1 | 17 µM | 4.4 µM | 7.9 µM | 45 µM | 50 µM (≈ 19.7 µg/mL) | COC(=O)[C@@]1(C)CCC=C2[C@@H]1CC[C@@H](C)[C@]2(C)Cc1c(C=O)[nH]c2ccccc12 | 20 µM | 7.5 µM
2 | 19 µM | 20 µM | 25 µM | 22 µM | – | COC(=O)[C@@]1(C)CC[C@@H]2C3=C1CC[C@@H](C)[C@]3(C)C[C@@H]1c3cc(OC)ccc3N[C@H]21 | 25 µM | 15 µM
3 | 15 µM | 11 µM | 14 µM | 15 µM | – | COC(=O)[C@@]1(C)CCC=C2[C@@H]1CC[C@@H](C)[C@]2(C)Cc1c[nH]c2ccc(C(F)(F)F)cc12 | 18 µM | 15 µM
4 | 23 µM | 18 µM | 23 µM | 27 µM | – | COC(=O)[C@@]1(C)CC[C@@H]2C3=C1CC[C@@H](C)[C@]3(C)C[C@@H]1c3cc(C)ccc3N[C@H]21 | 32 µM | 15 µM
5 | 13 µM | 5.5 µM | 13 µM | 9.1 µM | – | Cc1c(C[C@]2(C)C3=CCC[C@](C)(C(=O)O)[C@H]3CC[C@H]2C)c2cc(Cl)ccc2n1C(c1ccccc1)c1ccccc1 | 16 µM | 13 µM
6 | 29 µM | 22 µM | 31 µM | 30 µM | – | COC(=O)[C@@]1(C)CC[C@@H]2C3=C1CC[C@@H](C)[C@]3(C)C[C@@H]1c3cccc(C)c3N[C@H]21 | 43 µM | 32 µM
7 | 50 µM | 31 µM | 49 µM | 54 µM | – | COC(=O)[C@@]1(C)CC[C@@H]2C3=C1CC[C@@H](C)[C@]3(C)C[C@@H]1c3cccc(Cl)c3N[C@H]21 | 67 µM | 52 µM
